For data set [1] the following is noted: hepatic impairment studies; cited from earlier work.
Data set [2] is classed as in vivo, human. In a few lines: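 Open-label parallel single-dose study; participants grouped by baseline Child-Pugh A, B, C or normal hepatic function. One subcutaneous 5-mg injection. Plasma sampled pre-dose and 8, 12, 24, 48, 72, 96, 168, 336 h post-dose; analyte immunoprecipitated, quantified by high-resolution LC/MS, positive HESI, range 2.00–500.00 ng/mL. Noncompartmental parameters from actual sampling times; geometric mean (geometric CV%); tmax analysed nonparametrically.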

Data set [3] has as its system albumin. The note with it: in humans; background statement, no reference given; cited from earlier work.
For data set [4] the following is noted: cited from earlier work.
The conditions of data set [5]: in humans; background statement, no reference given; cited from earlier work.
In data set [6] the test system is cytochrome P450 enzymes, sulfation, or glucuronidation enzymes. To be noted: background statement, no reference given; cited from earlier work.
Data set [7] relates to renal or hepatic transporters. To be noted: ref data on file, Eli Lilly and Company; cited from earlier work.

Read-outs that look alike come from different tables or passages of the source.

As to dulaglutide, the “impact of the severity of hepatic disease status on pharmacokinetics” value in data set [1] is listed as “does not impact”.

On to `CC[C@H](C)[C@H](NC(=O)[C@H](CC(C)C)NC(=O)[C@H](Cc1c[nH]c2ccccc12)NC(=O)[C@H](CCC(N)=O)NC(=O)[C@@H](NC(=O)[C@H](Cc1ccccc1)NC(=O)[C@H](C)NC(=O)[C@H](CCCCNC(=O)COCCOCCNC(=O)COCCOCCNC(=O)CC[C@H](NC(=O)CCCCCCCCCCCCCCCCCCC(=O)O)C(=O)O)NC(=O)[C@H](CCC(N)=O)NC(=O)[C@H](C)NC(=O)[C@@H](NC(=O)[C@H](CCCCN)NC(=O)[C@H](CC(=O)O)NC(=O)[C@H](CC(C)C)NC(=O)C(C)(C)NC(=O)[C@@H](NC(=O)[C@H](CO)NC(=O)[C@H](Cc1ccc(O)cc1)NC(=O)[C@H](CC(=O)O)NC(=O)[C@H](CO)NC(=O)[C@@H](NC(=O)[C@H](Cc1ccccc1)NC(=O)[C@@H](NC(=O)CNC(=O)[C@H](CCC(=O)O)NC(=O)C(C)(C)NC(=O)[C@@H](N)Cc1ccc(O)cc1)[C@@H](C)O)[C@@H](C)O)[C@@H](C)CC)[C@@H](C)CC)C(C)C)C(=O)N[C@@H](C)C(=O)NCC(=O)NCC(=O)N1CCC[C@H]1C(=O)N[C@@H](CO)C(=O)N[C@@H](CO)C(=O)NCC(=O)N[C@@H](C)C(=O)N1CCC[C@H]1C(=O)N1CCC[C@H]1C(=O)N1CCC[C@H]1C(=O)N[C@@H](CO)C(N)=O` [Tirzepatide], for which, in data set [2] (human, plasma, sc, 5 mg), the CL/F was 0.822 mL/min, the Tmax came out at 24 h, the Vd/F was 10.6 L and the half-life was 131 h. The CL/F in data set [2] (human, plasma, sc, 5 mg, CL/F (apparent total body clearance), single 5-mg subcutaneous dose, normal hepatic function, n = 13, geometric mean (geometric CV%), noncompartmental) was 0.988 mL/min. The “VSS/F (apparent volume of distribution at steady state)” value in data set [2] (single 5-mg subcutaneous dose, normal hepatic function, n = 13, geometric mean (geometric CV%), noncompartmental) was 10.7 (20) L. In addition, in data set [2] (single 5-mg subcutaneous dose, normal hepatic function, n = 13, geometric mean (range), noncompartmental), the “T1/2 (half-life associated with the terminal rate constant)” value is recorded as 124 (101–158) h. Moreover, the bound to albumin in data set [3] was 99.06%. Moreover, in data set [4] (SURPASS-3 sub-study, 52 weeks), the “decrease in liver fat content compared with insulin degludec” value was “significantly greater decrease”. In addition, the non-alcoholic steatohepatitis-related biomarkers result in data set [4] (post-hoc analysis of the phase II study, 26 weeks of treatment) is on record as “improvement”. Further, the half-life result in data set [5] is “approximately 5 days”. Besides, the “metabolism via pathways involving cytochrome P450 enzymes, sulfation, or glucuronidation enzymes” value in data set [6] is on record as “not metabolized”. In addition, in data set [7], the “substrate for renal or hepatic transporters commonly involved in drug disposition” value is “not a substrate”.

As to semaglutide, the “impact of the severity of hepatic disease status on pharmacokinetics” value in data set [1] is listed as “does not impact”.

Values taken from PMC9287213 (Clinical Pharmacokinetics, 2022).
